STK33 kinase inh: inhibitors of purified STK33 kinase, primary screen, biochemical, ADP-Glo luminescence, homogeneous, cell-free | Serine/threonine-protein kinase 33 (Homo sapiens), Q9BYT3 | MBP phosphorylation | inhibition, % at 10 µM | 320,000 tested, 0.073% active;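 active = inhibition at or above 25%, using the most active replicate where run in duplicate; inactive = inhibition below 25%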
Target sequence (Q9BYT3 whole entry, looked up): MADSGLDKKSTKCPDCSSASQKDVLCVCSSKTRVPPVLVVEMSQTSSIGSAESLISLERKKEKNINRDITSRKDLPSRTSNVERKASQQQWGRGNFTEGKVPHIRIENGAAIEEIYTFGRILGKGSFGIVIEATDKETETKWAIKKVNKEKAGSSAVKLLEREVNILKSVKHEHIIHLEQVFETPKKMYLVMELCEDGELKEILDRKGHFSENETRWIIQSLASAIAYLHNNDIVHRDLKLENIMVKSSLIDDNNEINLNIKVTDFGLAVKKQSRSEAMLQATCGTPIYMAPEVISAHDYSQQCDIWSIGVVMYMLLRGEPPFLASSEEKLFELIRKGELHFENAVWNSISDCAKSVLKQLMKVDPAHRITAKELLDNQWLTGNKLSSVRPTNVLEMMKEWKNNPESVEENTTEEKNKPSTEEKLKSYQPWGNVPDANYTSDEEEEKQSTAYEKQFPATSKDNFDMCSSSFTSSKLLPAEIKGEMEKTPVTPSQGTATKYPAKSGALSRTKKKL
AI-2 QS mod: Vibrio harveyi AI-2 quorum sensing modulators, primary screen, JMH597 strain, luminescence/OD600 ratio. AID 2094, 2009. Vibrio harveyi JMH597 AI-2 luminescence/OD600 ratio, 9 h; stronger effect = lower value; strain lacks LuxN and CqsS sensors; 0 = neutral-control median. 300,000 tested, 0.4% active. activity change, % at 7.5 µM; in the data active = activity change below about -75%, passing the limit was not always enough;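 also: luminescence divided by OD600 gain over 9 h not by final OD600 alone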
GSK3B inh: human GSK3beta kinase inhibitors, primary screen, biochemical, cell-free homogeneous, HTS; activity score (negative = inhibition), % at 10 µM; AID 2097, 2009; Glycogen synthase kinase-3 beta (Homo sapiens), P49841; 300,000 tested, 0.038% active; GST-GSK3beta kinase, ADP-Glo luminescence, 60 min; stronger effect = lower value;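 active = more than half of replicate wells score below -50%, meaning over 50% inhibition versus plate controls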;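 also: 0% = median DMSO wells and -100% = median GW8510 positive control wells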
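test system = GST-tagged human GSK3beta kinase, cell-free | reagent = 25 µM ATP with peptide substrate | dosing = one dose of 10 µM per compound | schedule = 60 min reaction, RT | detection = luminescent ADP-Glo measurement of ADP formed | control set = DMSO neutral wells and GW8510 at 20 µM as positive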
GSK3 alpha inh: blockers of GSK3A enzyme activity – biochemical, luminescence, cell-free homogeneous, HTS, primary screen | GSK-3 alpha kinase, ADP-Glo luminescence, 60 min | inhibition, % at 10 µM | Glycogen synthase kinase-3 alpha (Homo sapiens), P49840 | 320,000 tested, 0.1% active;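 active = more than half of replicates show inhibition above 20%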;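 also: GST-tagged GSK-3 alpha with peptide substrate and 25 µM ATP; 0% = DMSO neutral wells and 100% = GW8510 positive control wells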
Dyrk1A ADPGlo: rat Dyrk1A kinase inhibitors, primary screen, biochemical, single point, plate reader | 310,000 tested, 0.43% active | inhibition, % at 12.5 µM | AID 504441, 2011 | Dual specificity tyrosine-phosphorylation-regulated kinase 1A (Rattus norvegicus), Q63470 | ADP-Glo luminescence, NFATc1 peptide; in the data active = inhibition above about 50%;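 also: plate controls were vehicle with enzyme for no effect and no enzyme for full effect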
Rce1 inhib: yeast Rce1p protease inhibitors, primary screen, biochemical, fluorescence, cell-free homogeneous; calls only; 290,000 tested, 0.27% active; CAAX prenyl protease 2 (Saccharomyces cerevisiae (strain ATCC 204508 / S288c)), Q03530; yeast membranes, quenched prenylated peptide cleavage fluorescence;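 active = fall in fluorescence gain of 50% or more versus controls, with final raw signal at or below 3038400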;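 also: plate controls were neutral control wells for no effect and wells lacking membranes for full effect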
* = called active by the depositor; i = inactive; · = not tested or not shown; + = active, no number. Only some compounds are listed: those with a hit (about 0.99% of all), similar ones and a draw of the others.

SMILES | STK33 kinase inh | AI-2 QS mod | GSK3B inh | GSK3 alpha inh | Dyrk1A ADPGlo | Rce1 inhib
C=CCn1c(SCC(=O)Nc2cc(C)on2)nnc1C1COc2ccccc2O1 (stereo not drawn) | 3 | 26 | 2 | -2 | -5 | i
CC1CCN(C(=O)c2[nH]cnc2C(=O)Nc2ccc(Cl)cc2)CC1 | 0 | · | · | 1 | 8 | ·
O=C(O)/C=C/C(=O)N1CCN(c2cccc(Cl)c2)CC1 | 0 | -3 | 1 | -2 | -3 | i
O=C(Cn1cnc2ccccc2c1=O)N/N=C/c1ccc(Br)cc1 | -1 | -14 | -1 | -1 | 1 | ·
O=C(Cn1c2ccccc2c(=O)c2ccccc21)Nc1ccccc1F | 0 | 5 | 0 | 3 | 0 | +
O=C(NCC1CC1)c1ccc(Nc2nc3ccc(Br)cc3[nH]2)cc1 | 18 | -10 | 4 | 1 | 3 | +
CCCCn1c(-c2sccc2C)n[nH]c1=S | -1 | 7 | -1 | -2 | -5 | +
O=C(Oc1ccccc1F)c1ccc2c(=O)n3c(nc2c1)CCC3 | 0 | -5 | 1 | 0 | 14 | i
Cc1[nH]c(C)c(S(=O)(=O)N2CCN(c3ccc(Cl)cc3)CC2)c1C(=O)N1CCCC1 | 0 | 18 | 0 | · | -4 | i
CCc1ccc(C(=O)Nn2cnc3ccccc3c2=O)cc1 | 0 | -80* | 0 | -2 | -6 | i
O=[N+]([O-])c1cc(S(=O)(=O)N2CCCC2)ccc1NN=C1CCCCC1 | 0 | -1 | 1 | -1 | -3 | +
CCC(C)(C)c1ccc(OCCCC[n+]2cccc(C)c2)c(C(C)(C)CC)c1 | · | 9 | 0 | · | 6 | +
COc1cccc(NC(=O)CN2C(=O)NC3(CCCC3)C2=O)c1 | -1 | 17 | 1 | 1 | 0 | i
NC(=O)CCCn1c(C(=O)c2cc(Cl)c(N)c(Cl)c2)c2ccc(C(F)(F)F)cc2[n+]1[O-] | 0 | 14 | 4 | 0 | 1 | +
Cc1nc2cc(-c3cccc(F)c3)nn2c(C)c1CCC(=O)N1CCN(c2ccccn2)CC1 | -3 | 21 | -1 | 0 | -4 | i
c1ccc(-c2nc(SCc3nc4ccccc4[nH]3)c3oc4ccccc4c3n2)cc1 | -1 | · | · | -1 | 6 | ·
COc1ccc2oc(-c3ccccc3)c(C(=O)N3CCOCC3)c2c1 | -1 | 20 | 3 | -2 | -1 | +
Cc1ccc(S(=O)(=O)Nc2cccc(C(=O)NCC3CCCO3)c2)cc1F (stereo not drawn) | 1 | 32 | -5 | -4 | 10 | i
COc1cc(C(C)=O)ccc1Oc1ncnc2c1cnn2-c1ccc(C)c(C)c1 | · | -5 | -2 | · | -8 | i
CCSc1nc2c(c(=O)[nH]1)C(c1ccccn1)C1=C(CC(C)(C)CC1=O)N2 (stereo not drawn) | 0 | 13 | 1 | -1 | 4 | +
COc1cc2c(cc1OC)C(C)=NC1(CCCCC1)C2 | -1 | 27 | 2 | -2 | 3 | +
COc1ccc(OC)c(NC(=O)C(=O)N/N=C(\C)CC(=O)Nc2ccc(Cl)cn2)c1 | -1 | 18 | 3 | 0 | -3 | i
Cc1ccc(OCC(=O)Nc2ccc(S(=O)(=O)N3CCOCC3)cc2)c(Br)c1 | 4 | 17 | 2 | 5 | -1 | +
O=C(COc1ccccc1)Nc1nnc(-c2ccccc2Cl)o1 | -1 | -79* | 3 | 2 | -6 | i
COc1cccc(-n2nnc(S(=O)(=O)c3ccc(C)cc3)c2N)c1 | -1 | -92* | 0 | · | 3 | i
COc1ccc(C(=O)Nc2nc(C)c(C)s2)cc1OC | 1 | 14 | -1 | -3 | 2 | i
